Source: PubChem BioAssay (The Scripps Research Institute Molecular Screening Center)
mABHD4 FP: inhibitors of mouse ABHD4; Q8VD66; inhibition, % at 8.92 µM; purified mABHD4, FP-Rh probe fluorescence polarization; hit rate 0.54% among 370,000;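 active means inhibition exceeding the mean over every tested compound plus 3 SD, cut at about 30% in these data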;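 further: 0% = plate median of compound wells and 100% = S159A mutant with DMSO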
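Assay system: Wild-type mouse ABHD4 protein | Medium: HEPES pH 7.0 buffer, 150 mM NaCl, 0.01% Pluronic F-127 | Incubation: Enzyme–compound pre-incubation 45 min, then probe 60 min, both 25 °C | Technique: Fluorescence polarization with parallel and perpendicular emission, 525/598 nm | Evaluation: % inhibition of FP-Rh probe binding versus controls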
HTRA1 inhibitor: inhibitors of human serine peptidase HTRA1; Q92743; inhibition, % at 5.96 µM; hit rate 0.5% among 340,000; recombinant HTRA1, FP-rhodamine activity-based probe, fluorescence polarization; in the data active means inhibition above about 36%;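 further: 0% = enzyme with DMSO and 100% = wells lacking enzyme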
PRMT1 FP inh: blocks human protein arginine methyltransferase 1; Q99873; recombinant PRMT1, activity-based probe fluorescence polarization; hit rate 1.3% among 370,000; inhibition, % at 2.79 µM; AID 652257;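 active means inhibition above about 21% made by adding two undisclosed values, limit read from the data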
SIAE primary: blocks human sialic acid acetylesterase; hit rate 0.69% among 370,000; inhibition, % at 9.66 µM; SIAE FP-Rh probe binding, fluorescence polarization; Q9HAT2;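 active means inhibition above a cutoff: mean of compounds within the control limits plus 3 SD of those, cut at about 17% in these data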;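 further: 0% = plate median of compound wells and 100% = probe without SIAE protein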
Target sequence (Q9HAT2 whole entry, looked up): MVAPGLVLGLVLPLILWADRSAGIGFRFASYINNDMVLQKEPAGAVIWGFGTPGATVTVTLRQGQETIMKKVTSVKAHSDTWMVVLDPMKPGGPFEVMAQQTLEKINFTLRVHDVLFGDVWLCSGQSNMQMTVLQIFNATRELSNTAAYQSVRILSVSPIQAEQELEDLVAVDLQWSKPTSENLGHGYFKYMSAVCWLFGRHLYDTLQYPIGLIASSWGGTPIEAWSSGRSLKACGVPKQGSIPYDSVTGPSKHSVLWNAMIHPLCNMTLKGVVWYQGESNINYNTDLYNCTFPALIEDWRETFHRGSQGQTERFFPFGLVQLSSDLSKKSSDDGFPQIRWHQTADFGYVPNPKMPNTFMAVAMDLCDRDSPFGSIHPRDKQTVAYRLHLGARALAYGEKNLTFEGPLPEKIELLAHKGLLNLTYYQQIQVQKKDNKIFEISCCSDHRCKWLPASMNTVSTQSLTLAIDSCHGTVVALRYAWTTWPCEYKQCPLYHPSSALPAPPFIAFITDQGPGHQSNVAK
TCR CD3 inh: inhibitors of human TCR-CD3 interaction. TAMRA-labeled TCR probe fluorescence, biochemical. inhibition, % at 9.4 µM. hit rate 0.37% among 360,000. AID 651800; in the data active means inhibition above about 19%;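 further: recombinant mutant TCR 2C K166C tagged with TAMRA read by polarization; 0% = receptor in buffer alone and 100% = receptor with positive control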
PRMT1 confirm: confirmation of human PRMT1 inhibitors. inhibition, % at 2.79 µM. recombinant His-PRMT1, activity-based probe fluorescence polarization. hit rate 42% among 3,300. shares compounds with PRMT1 FP inh. AID 687036;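 active means mean inhibition across replicates above the hit cutoff derived for the earlier primary screen, cut at about 22% in these data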
Numbers without * were called inactive; nt = no result shown. Compounds with a hit are over-represented: about 2.6% of the library has one in this group of screens.

SMILES	mABHD4 FP	HTRA1 inhibitor	PRMT1 FP inh	SIAE primary	TCR CD3 inh	PRMT1 confirm
O=C(Nc1nc(-c2ccco2)c(-c2ccco2)s1)C1CC(=O)N(c2ccc3c(c2)OCCO3)C1 (stereo not given)	-1	11	38*	9	8	10
Cc1cccc(NCCC(=O)c2ccc([N+](=O)[O-])cc2)c1C	11	-5	50*	0	0	66*
C=CCSc1nnc(N2C(=O)C(O)=C(C(=O)c3ccco3)C2c2ccccc2F)s1 (stereo not given)	1	-14	27*	-2	-7	10
Cc1ccccc1NC(=O)OC1CCC12CCC(c1ccccc1)CC2 (stereo not given)	-9	nt	-3	-5	nt	nt
NC(=O)c1c(NC(=O)C2CCCO2)sc2c1CCCCC2 (stereo not given)	14	7	28*	4	-1	7
COc1cccc(NC(=O)n2ccc3ccc(-c4ccc5ccn(C(=O)Nc6cccc(OC)c6)c5c4)cc32)c1	-113	nt	4	-10	nt	nt
O=C(CN1C(=O)C2C3C=CC(C3)C2C1=O)OCC(=O)c1ccc([N+](=O)[O-])cc1 (stereo not given)	10	9	50*	1	7	42*
O=[N+]([O-])c1ccccc1C=NNC(=S)NN=Cc1ccccc1[N+](=O)[O-]	9	10	8	4	-6	nt
C=CCn1c(SCC(C)=O)nc2sc3c(c2c1=O)CCC3	-9	2	-2	3	2	nt
COC(=O)[C@]12C[C@H](CC(=O)N3CCOCC3)C(=O)N(Cc3ccco3)C1=C[C@H](COCc1ccccc1)O[C@@H]2C	3	nt	0	-2	nt	nt
CNc1nc(N)c([N+](=O)[O-])c(Nc2ccccc2)n1	-1	nt	-3	0	nt	nt
Cc1ccc(CNC(=O)C2CCN(S(=O)(=O)c3cccs3)CC2)cc1	4	-4	1	1	-2	nt
N#Cc1ccccc1N1CCN(S(=O)(=O)c2ccc3c(c2)CCC(=O)N3)CC1	9	nt	-1	3	nt	nt
CSc1ccccc1NC(=O)CN(C)Cc1c(O)ccc2ccccc12	-8	0	39*	-8	7	30*
COC(=O)CNc1ccc2c(c1)OCO2	12	9	36*	6	-3	5
COc1ccc2c(C)cc(=O)oc2c1C	13	2	1	-1	-11	nt
Cc1ccc(O)c(NC(=O)C2=CC(c3ccco3)=NS(=O)(=O)N2C)c1	6	-4	97*	4	4	-1
CC(C)=C1C2C=CC1C1C(=O)N(c3ccc4c(c3)OCO4)C(=O)C21 (stereo not given)	7	-4	73*	-4	9	5
O=C(CSc1nnc(Cc2cccs2)n1-c1ccc(Cl)cc1)Nc1ccc(OCc2ccccc2)cc1	-19	nt	-1	-12	nt	nt
O=C(NCCc1ccccc1)c1ccc2c(c1)N(Cc1ccccc1)C(=O)CS2=O (stereo not given)	-6	-9	13	-6	7	nt
O=C(CC1Sc2ncnn2C1=O)Nc1ccc(Br)cc1 (stereo not given)	-6	-26	53*	-2	-2	54*
COc1ccc(N2C(=O)CC(Sc3nnc(-c4ccccc4F)n3C)C2=O)cc1 (stereo not given)	-3	2	36*	-1	3	48*
CCC(C(=O)NCCCc1ccccc1)c1ccccc1 (stereo not given)	-6	-4	-6	-5	-2	nt
Cc1ccc(S(=O)(=O)N2CCCC(C(=O)NCCN3CCC(Cc4ccccc4)CC3)C2)cc1 (stereo not given)	2	nt	0	-1	nt	nt
Fc1ccc(Nc2cncc(-c3ccsc3)c2)cc1Cl	4	nt	25*	-3	-5	2
SMILES	mABHD4 FP	HTRA1 inhibitor	PRMT1 FP inh	SIAE primary	TCR CD3 inh	PRMT1 confirm
CCN(CC(=O)NCc1ccc(Cl)cc1)C(=O)CCC(=O)c1ccc(C)cc1	-8	-12	-1	-6	4	nt
COc1cc(OC)cc(C(=O)NCC(=O)NCC(c2ccco2)N2CCCCC2)c1 (stereo not given)	1	-7	-4	-2	0	nt
Cc1nn(-c2ccccc2)c(C)c1/C=N\NC(=O)CSc1nc2ccccc2n1Cc1ccc(Cl)cc1	-17	nt	-3	-19	nt	nt
c1ccc(-c2sc3ccccc3c2-c2ccc(OCCN3CCCCC3)cc2)cc1	10	-4	-3	-3	-2	nt
Cc1ccccc1NC(=O)CC1SC(=NC2CCCCC2)NC1=O (stereo not given)	-2	4	32*	0	-7	3
COC(=O)[C@]12C[C@H](CC(=O)NCc3cccs3)C(=O)N(Cc3cccc4ccccc34)C1=C[C@H](COCc1ccccc1)O[C@@H]2C	-13	nt	2	-2	nt	nt
N#CC(Sc1ccccn1)c1ccc(Cl)cc1 (stereo not given)	-2	-2	46*	3	-5	35*
OCCCn1c(-c2ccccc2)csc1=Nc1ccccc1	0	-5	3	-1	2	nt
COc1ccc2c(c1OC)C(=O)OC2	-6	-16	-2	5	-3	nt
CCCCCC(=O)NC1CCCCN(Cc2ccc(Cl)cc2)C1=O (stereo not given)	-1	nt	0	0	nt	nt
COc1cc(NC(=S)N2CCN(C(=O)c3ccco3)CC2)c(OC)cc1Cl	-1	-1	6	1	13	nt
COc1sc(SC)cc1/C=N/NC(=O)c1ccncc1	-12	-3	38*	1	-7	-1
CSc1nc2c(c(=O)[nH]c(=O)n2C)n1Cc1ccc(Cl)cc1	3	0	66*	3	8	7
Cc1cc(C)cc(Nc2cc(=O)n(C3CCCCC3)c(=O)[nH]2)c1	2	-2	-5	-5	7	nt
Oc1ccc(/C=N/n2c(-c3ccco3)csc2=Nc2cccnc2)c(O)c1	21	8	29*	5	3	4
CC(=O)c1sc2nsc(SCCN3CCCC3)c2c1N	7	9	35*	13	-1	11
O=C(CSC1=Nc2ccccc2C2CC=NN12)Nc1ccc(F)cc1Cl (stereo not given)	2	-15	32*	2	2	43*
COC(=O)Nc1ccc(SCC(=O)c2ccc(Cl)cc2)cc1	-23	-22	69*	-4	-3	55*
CC(=O)Nc1cccc(N2C(=O)CC(N3CCC(C(=O)N4CCCCC4)CC3)C2=O)c1 (stereo not given)	2	-3	79*	-4	-3	1
CCOc1ccc(N2C(=O)CC(NCCNc3ccc([N+](=O)[O-])cn3)C2=O)cc1 (stereo not given)	-8	-3	49*	-3	-3	7
